# In the library only some 2.5% were active in any assay of this set; here they are far more common.
# PfGluPho inh = PfG6PD (Plasmodium falciparum) enzyme inhibition | PfGluPho enzyme, NADPH resazurin-diaphorase fluorescence | inhibition, % at 20 µM | 350,000 tested, 0.78% active | AID 504690;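 active means inhibition reaching at least a set limit at 20 µM in the primary screen, cut at about 59% in these data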;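 further: 0% = DMSO wells with substrate and 100% = DMSO wells lacking glucose-6-phosphate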
# HKDC1 inh = inhibitors of human hexokinase HKDC1 | Q2TB90 | recombinant HKDC1, G6PDH/diaphorase resazurin coupled fluorescence | inhibition, % at 20 µM | AID 493160 | 340,000 tested, 0.16% active;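 active means inhibition above about 35% when tested at 20 µM, limit read from the data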;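 further: plate controls were DMSO wells with enzyme for no effect and DMSO wells lacking enzyme for full effect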
#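 Test system: recombinant HKDC1 (HK5) hexokinase enzyme, produced in-house; Amount: enzyme 5 µg/mL final; Buffer or medium: Tris pH 8.0 buffer with MgCl2, Tween-20, BSA, BME; Reagent: glucose and ATP substrates; Doses: 20 µM test compound, 1% DMSO; Incubation: 90 min reaction incubation at room temperature, dark; Detection: resorufin fluorescence at 613 nm.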
# Tb hexokinase = T. brucei hexokinase 1 inhibition. recombinant TbHK1, G6PDH-coupled NADH A340. inhibition, % at 10 µM. 220,000 tested, 0.11% active;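 active means inhibition of 50% or more in the single-dose primary screen; inactive means inhibition below 50%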
# EP2 mod = EP2 receptor (human) modulation | P43116 | EP2-expressing cells, cAMP HTRF FRET, PGE2 co-stimulation | induction, % at 25 µM | 260,000 tested, 0.83% active | AID 940;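 active means compounds whose cAMP rise, as percent of the full-agonist control response, exceeds 60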;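 further: rat C6 glioma line stably carrying human EP2 under a CMV promoter; the protocol text gives 20 µM as final concentration; 100% = response of wells given 1 µM PGE2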
# Target sequence (P43116 whole entry, looked up): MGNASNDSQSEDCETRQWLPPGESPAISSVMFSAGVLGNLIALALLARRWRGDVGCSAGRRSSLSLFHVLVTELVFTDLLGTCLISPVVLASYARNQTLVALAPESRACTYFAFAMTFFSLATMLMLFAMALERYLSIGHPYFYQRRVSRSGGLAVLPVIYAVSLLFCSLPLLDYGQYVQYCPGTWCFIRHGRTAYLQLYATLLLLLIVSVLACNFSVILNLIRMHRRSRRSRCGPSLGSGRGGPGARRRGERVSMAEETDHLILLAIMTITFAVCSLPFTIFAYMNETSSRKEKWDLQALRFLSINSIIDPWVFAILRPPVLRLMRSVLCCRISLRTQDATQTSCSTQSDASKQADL
# PHOSPHO1 block = PHOSPHO1 (human) inhibition; Q8TCT1; AID 1565; 290,000 tested, 1.1% active; inhibition, % at 13.3 µM; recombinant PHOSPHO1, absorbance phosphatase assay; in the data active means inhibition above about 60%
# Target sequence (Q8TCT1 whole entry, looked up): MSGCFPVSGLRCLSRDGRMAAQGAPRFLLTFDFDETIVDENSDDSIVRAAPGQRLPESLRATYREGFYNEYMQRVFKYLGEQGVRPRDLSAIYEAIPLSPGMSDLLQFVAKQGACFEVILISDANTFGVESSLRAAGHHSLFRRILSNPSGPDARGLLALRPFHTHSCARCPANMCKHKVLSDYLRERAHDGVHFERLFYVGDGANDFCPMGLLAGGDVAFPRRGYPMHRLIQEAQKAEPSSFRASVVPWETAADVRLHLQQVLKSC
# PGE2 EP2 inh = inhibitors of human EP2 prostaglandin E2 receptor. AID 1422. C6 glioma cells expressing human EP2, cAMP TR-FRET; cells stimulated with saturating PGE2. P43116. inhibition, % at 25 µM. 260,000 tested, 0.52% active;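 active means percent inhibition above 40 after rounding to a whole number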;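 further: rat C6 glioma host cells with rolipram phosphodiesterase inhibitor present; the protocol text gives 20 µM as final concentration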
# EP2 confirm = human EP2 receptor cAMP induction, negative in counter-screens. calls only at 20 µM (by protocol). shares compounds with EP2 mod. 1,300 tested, 47% active. AID 1080. C6 glioma EP2 cells, cAMP HTRF induction; plus low (about EC15) PGE2 agonist;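 active means cAMP induction above 50% in the main assay while under 30% in all four parallel counter assays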;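 further: rat C6 glioma cells stably expressing human EP2 receptor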
# Active calls of the source: *; i = inactive; nt = no result given; + = active, no number; ! = repeats disagree.
SMILES,PfGluPho inh,HKDC1 inh,Tb hexokinase,EP2 mod,PHOSPHO1 block,PGE2 EP2 inh,EP2 confirm
CC(NC(c1ccccc1)c1ccccc1)C(=O)N1CCCc2ccccc21 (stereo not given),1,1,15,66*,-21,8,i
COc1ccc(OC)c(C2=Nn3c(nnc3-c3ccco3)SC2)c1,2,0,-15,74*,15,1,+
COc1cccc(CN2CCN(C(=O)c3ccc4c(c3)nc(C)n4C)[C@@H](C)C2)c1,nt,nt,nt,2,nt,nt,nt
COc1ccc(-n2c(COc3ccc(Cl)cc3)nnc2SCc2ccc(C#N)cc2)cc1,6,1,7,53,-27,5,i
COc1ccc2cc(C#N)c(SCC(=O)Nc3sc(C)c(C)c3C#N)nc2c1,nt,nt,nt,-10,nt,10,nt
Cc1ccc(C(=O)OCn2ncc(Cl)c(Cl)c2=O)cc1,-7,23,3,-33,-152,15,nt
Cc1ccccc1N=C1SCC(=O)N1Cc1ccccc1,-4,17,27,67*,9,12,+
O=C1c2cccc3c([N+](=O)[O-])ccc(c23)C(=O)N1CCc1ccccn1,31,-1,-15,-24,32,10,nt
CCc1ccc2[nH]c(=O)c(CN(Cc3nnnn3C3CCCC3)C3CCCCC3)cc2c1,23,-1,0,74*!,45,12,+
CC(=O)n1cc(CO)c2ccccc21,15,-7,nt,nt,23,nt,nt
COc1ccc(NC(=O)Cc2ccc(Cl)c(Cl)c2)cn1,-10,-6,-7,-12,-5,7,nt
CCc1nc(SCC(=O)Nc2nc3c(s2)CCCC3)c2ccccc2n1,9,7,-3,87*,28,12,i
CCOC(=O)c1c(NC(=O)c2ccc(-n3cnnn3)cc2)sc2c1CCCC2,10,15,-19,58,1,7,+
COC(=O)c1sccc1NC(=O)c1cc2c(s1)CCCC2,34,2,-10,54,-47,nt,i
COc1ccc(C(=O)/C(=C/O)N=Nc2ccc(F)cc2)cc1,18,11,-18,69*,37,4,+
CCN(CC)C(=O)CN1CCCC(c2ncncc2S(C)(=O)=O)C1 (stereo not given),nt,nt,nt,24,nt,nt,nt
CC(O)CN=c1cc(-c2ccccc2)oc2ccc(Cl)cc12 (stereo not given),0,-10,-49,-13,-11,11,nt
COC(=O)c1ccc(-n2nnnc2SCC(=O)N2c3ccccc3Sc3ccccc32)cc1,nt,nt,nt,-93,nt,10,nt
COc1ccc(-c2nc3ccccc3o2)cc1NC(=O)c1cccc(OC(C)C)c1,nt,nt,nt,33,nt,5,nt
O=c1[nH]c(-c2sc3ccccc3c2Cl)nc2ccccc12,nt,nt,nt,-24,nt,12,nt
COc1ccc(-c2nnc3n2N=C(c2ccccc2)CS3)cc1OC,nt,nt,nt,nt,6,nt,nt
COc1ccc(-c2nnc(N3CCC(C)CC3)c3ccccc23)cc1,7,1,-7,66*,-19,nt,i
Brc1ccc(Cn2c(-c3ccc(Br)o3)nc3ccccc32)o1,32,3,-4,68*,17,13,+
CC(C)(C)c1nnc2sc(SCC(=O)c3ccccc3)nn2c1=O,-17,-19,-6,10,27,7,nt
Cc1cc(C)n(-c2nc(C)nc3c2cnn3-c2ccccc2)n1,0,-7,-1,67*,27,nt,+
SMILES,PfGluPho inh,HKDC1 inh,Tb hexokinase,EP2 mod,PHOSPHO1 block,PGE2 EP2 inh,EP2 confirm
C=C1C[C@@]23CCC4[C@@](C)(CCC[C@@]4(C)C(=O)O)C2CC[C@]1(O)C3 (stereo not given in full),-10,2,nt,nt,nt,nt,nt
CCOc1ccc(C(C)=O)cc1CC(C(N)=O)C(N)=O,1,1,3,69*,6,nt,i
CCOC(=O)C1=C(c2ccccc2)NC(=S)NC1c1cc(OC)c(OC)c(OC)c1 (stereo not given),nt,nt,nt,27,nt,22,nt
COc1cccc(C(C(=O)NC2CCCCC2)N(Cc2cccs2)C(=O)c2cccs2)c1 (stereo not given),nt,nt,nt,31,nt,9,nt
CCOC(=O)Nc1sc2c(c1C(=O)OCC)CCC2,4,-4,-8,74*,-12,4,i
Cc1noc(C)c1CSc1nc2ccccc2c(=O)n1-c1ccc(F)cc1F,10,4,-2,56,-1,nt,+
CCOc1ccc(OCC)c(NC(=O)c2cnccn2)c1,nt,nt,nt,24,nt,15,nt
Cc1ccc(S(=O)(=O)Nc2cc(C(C(=O)OC(C)C)C(=O)C(F)(F)F)c(O)c3ccccc23)c(C)c1 (stereo not given),22,26,5,23,-11,6,nt
COc1cccc(-n2nnnc2SCC(=O)Nc2cc(OC)ccc2OC)c1,nt,nt,nt,-106,nt,6,nt
O=C(CNCc1ccccc1Cl)Nc1ccccc1N1CCCCC1,-5,11,9,75*,4,2,+
Cc1nc2ccccn2c1C(=O)CSc1ccc(Cl)cc1Cl,-2,-2,-16,70*,-2,10,i
Cc1cc(-c2ccccc2)nc2cc(C(=O)N(Cc3ccccc3)Cc3ccccc3)nn12,8,-2,3,72*,10,7,+
CC(C)n1c(=O)[nH]c2ccccc21,11,-5,10,24,5,11,nt
COC(=O)c1cc2ccsc2n1Cc1ccccc1F,-9,7,-5,71*,-16,11,+
C#CCn1c(S(=O)(=O)Cc2ccccc2Cl)nc(-c2ccccc2)c1-c1ccccc1,-23,-1,-2,72*,26,3,+
O=S(=O)(c1ccccc1)N(Cc1nc(-c2ccccc2)no1)C1CCCCC1,0,-3,10,83*,4,15,+
COc1ccc(Cn2nnnc2C(c2cc3cc(OC)ccc3[nH]c2=O)N2CCCC2)cc1 (stereo not given),nt,nt,nt,-2,nt,4,nt
CC(C)OC(=O)c1c(NC(=O)c2ccco2)sc2c1CCCCC2,10,4,-3,58,17,14,i
O=C(O)c1ccc(-c2nc(-c3cccc(C(F)(F)F)c3)cs2)cc1,-19,6,-5,70*,57,7,+
CCOC(=O)c1c(NC(=O)CSc2nnnn2CC)sc(C)c1C,-2,2,-6,60,-8,18,i
COc1ccc(C2=Nn3c(nnc3-c3ccccc3)SC2)cc1OC,-10,1,-8,70*,20,2,i
O=C(CN1CCC(O)(c2ccccn2)CC1)Nc1ccc(N2CCCCCC2)cc1,nt,nt,nt,-44,nt,nt,nt
CCO/C(=C/c1sc2ccc(OC)cc2[n+]1CCCS(=O)(=O)[O-])CC,9,-4,-38,9,32,4,nt
C=CCNC(=S)NNc1nc(Nc2ccccc2)nc(N2CCCCC2)n1,19,-7,-3,74*,37,11,i
CCOc1ccccc1Nc1nc(-c2sc(NC(=O)c3ccco3)nc2C)cs1,6,-3,-17,13,50,2,nt
